Results on 17 compounds are retold here after ChEMBL document CHEMBL3813637, “Synthesis and Antiproliferative and Metabolic Evaluations of Novel Securinine Derivatives” (ACS Med Chem Lett, 2016).

Common to all, as to format: functional
Common to all, as to conditions: HCT-116, 72 h, read-out: GI

Assay [1] is described as follows: Antiproliferative activity against human HCT116 cells assessed as reduction in cell viability at 20 uM after 72 hrs by ATPlite assay. Summed up:
(§1)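 HCT-116 human colon cancer cells exposed to compound for 72 h at 20, 10 or 1 μM. Growth inhibition is expressed as percentage relative to nontreated cells.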
(In general: Cellular ATP, detected with luciferase, serves as a proxy for viable cell number.)

Assay [2] in a line: Antiproliferative activity against human HCT116 cells assessed as reduction in cell viability at 10 uM after 72 hrs by ATPlite assay. The procedure, abridged:
as §1

The nature of assay [3]: Antiproliferative activity against human HCT116 cells assessed as reduction in cell viability at 1 uM after 72 hrs by ATPlite assay. The procedure, abridged: as §1

Turning to `O=Cc1ccc(C2=C[C@@H]3C[C@@]4(OC(=O)C=C24)[C@H]2CCCCN32)cc1`, the inhibition of growth at 20 µM in assay [1] amounted to 34.6%. The inhibition of growth at 10 µM in assay [2] is 9.5%. In addition, in assay [3], the inhibition of growth at 1 µM was -0.7%.

Turning to `Cc1cccc(C2=C[C@@H]3C[C@@]4(OC(=O)C=C24)[C@H]2CCCCN32)c1`, the inhibition of growth at 20 µM in assay [1] worked out at 33.8%. In addition, in assay [2], the inhibition of growth at 10 µM worked out at 15.6%. The inhibition of growth at 1 µM in assay [3] stood at 5.7%.

Regarding `O=C1C=C2C(c3ccco3)=C[C@@H]3C[C@@]2(O1)[C@H]1CCCCN31`, in assay [1], the inhibition of growth at 20 µM was found to be 45.5%. Moreover, the inhibition of growth at 10 µM in assay [2] is 23.8%. For the same compound, in assay [3], the inhibition of growth at 1 µM worked out at 6%.

`O=C1C=C2C(I)=C[C@@H]3C[C@@]2(O1)[C@H]1CCCCN31`: the inhibition of growth at 20 µM in assay [1] turned out to be 100%. Moreover, the inhibition of growth at 10 µM in assay [2] is 100%. Besides, the inhibition of growth at 1 µM in assay [3] was 80.9%.

In the case of `O=C1C=C2C(C#CC3CC3)=C[C@@H]3C[C@@]2(O1)[C@H]1CCCCN31`, in assay [1], the inhibition of growth at 20 µM was 93.9%. In addition, the inhibition of growth at 10 µM in assay [2] was 94.8%. In assay [3], the inhibition of growth at 1 µM worked out at 5.9%.

Regarding `COC(=O)c1ccc(C2=C[C@@H]3C[C@@]4(OC(=O)C=C24)[C@H]2CCCCN32)cc1`, the inhibition of growth at 20 µM in assay [1] worked out at 23.9%. For the same compound, the inhibition of growth at 10 µM in assay [2] came out at 10.5%. Moreover, in assay [3], the inhibition of growth at 1 µM is -3.6%.

For `O=C1C=C2C(c3ccc(C(F)(F)F)cc3)=C[C@@H]3C[C@@]2(O1)[C@H]1CCCCN31`, the inhibition of growth at 20 µM in assay [1] is 80.4%. The inhibition of growth at 10 µM in assay [2] was found to be 47.9%. Further, the inhibition of growth at 1 µM in assay [3] is -1.5%.

`CCCCCC#CC1=C[C@@H]2C[C@@]3(OC(=O)C=C13)[C@H]1CCCCN21`: in assay [1], the inhibition of growth at 20 µM worked out at 97.5%. Also, the inhibition of growth at 10 µM in assay [2] amounted to 96.6%. The inhibition of growth at 1 µM in assay [3] is 10.2%.

For `O=C1C=C2C(c3ccccc3)=C[C@@H]3C[C@@]2(O1)[C@H]1CCCCN31`, the inhibition of growth at 20 µM in assay [1] turned out to be 24.1%. Further, the inhibition of growth at 10 µM in assay [2] worked out at 9.2%. Besides, the inhibition of growth at 1 µM in assay [3] was -3.8%.

On to `O=C1C=C2C(c3ccc(Br)cc3)=C[C@@H]3C[C@@]2(O1)[C@H]1CCCCN31`, for which the inhibition of growth at 20 µM in assay [1] was 60.1%. In assay [2], the inhibition of growth at 10 µM turned out to be 23%. Also, in assay [3], the inhibition of growth at 1 µM was -5.2%.

Take `CC(C)(C)c1ccc(C2=C[C@@H]3C[C@@]4(OC(=O)C=C24)[C@H]2CCCCN32)cc1`: in assay [1], the inhibition of growth at 20 µM was 30.6%. Besides, the inhibition of growth at 10 µM in assay [2] was found to be 9.7%. Also, the inhibition of growth at 1 µM in assay [3] turned out to be 0.9%.

Regarding `Cc1ccc(C2=C[C@@H]3C[C@@]4(OC(=O)C=C24)[C@H]2CCCCN32)cc1`, the inhibition of growth at 20 µM in assay [1] stood at 30%. Besides, the inhibition of growth at 10 µM in assay [2] is 11.7%. In addition, the inhibition of growth at 1 µM in assay [3] came out at 0.3%.

Consider `CC(C)(C)C#CC1=C[C@@H]2C[C@@]3(OC(=O)C=C13)[C@H]1CCCCN21`, for which the inhibition of growth at 20 µM in assay [1] worked out at 100%. For the same compound, in assay [2], the inhibition of growth at 10 µM was determined as 98.8%. In assay [3], the inhibition of growth at 1 µM worked out at 25.2%.

For `O=C1C=C2C(C#CC3CCCCC3)=C[C@@H]3C[C@@]2(O1)[C@H]1CCCCN31`, the inhibition of growth at 20 µM in assay [1] came out at 100%. For the same compound, in assay [2], the inhibition of growth at 10 µM is 99.8%. Further, the inhibition of growth at 1 µM in assay [3] was 49.3%.

`CCCCC#CC1=C[C@@H]2C[C@@]3(OC(=O)C=C13)[C@H]1CCCCN21`: in assay [1], the inhibition of growth at 20 µM amounted to 99.5%. The inhibition of growth at 10 µM in assay [2] turned out to be 98.1%. Besides, in assay [3], the inhibition of growth at 1 µM was found to be 7.6%.

For the compound `O=C1C=C2C(c3ccc(-c4ccccc4)cc3)=C[C@@H]3C[C@@]2(O1)[C@H]1CCCCN31`, the inhibition of growth at 20 µM in assay [1] is 82.8%. Also, in assay [2], the inhibition of growth at 10 µM came to 52.6%. The inhibition of growth at 1 µM in assay [3] was 5.4%.

In the case of `O=C1C=C2C(c3ccc(F)cc3)=C[C@@H]3C[C@@]2(O1)[C@H]1CCCCN31`, the inhibition of growth at 20 µM in assay [1] was found to be 24%. The inhibition of growth at 10 µM in assay [2] worked out at 9.9%. In assay [3], the inhibition of growth at 1 µM was 2.1%.
